Experiments:
[1] = molecular target: T1, Human immunodeficiency virus type 1 protease (Human immunodeficiency virus 1, UniProt Q72874); experiment: Binding affinity against HIV-1 protease
Outline: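 Ki from the activity of 20 nM HIV-1 protease across a matrix of substrate (HIV substrate III at 10, 20, 50 and 100 µM) and at least three inhibitor levels: roughly the estimated Ki and 2–4 times it. Tight-binding rate equation fitted by nonlinear regression. Buffer and read-out as in the spectrophotometric cleavage assay.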

[2] = molecular target: T1, Human immunodeficiency virus type 1 protease; experiment: Inhibition concentration against HIV-1 protease
Outline: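 Purified HIV-1 protease (30 nM) added after 5 min preincubation of 60.8 µM chromophoric HIV substrate III with inhibitor (DMSO, final below 2.5%). Buffer: 50 mM each glycine, sodium acetate, MES and Tris-HCl, 1.0 M NaCl, 1 mM EDTA, 1 mM DTT, pH 5.5, 37 °C. Cleavage rate from absorbance change at 300 nm. IC50 from activity versus log inhibitor concentration.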

[3] = molecular target: Human immunodeficiency virus type 1 protease (Human immunodeficiency virus 1) (UniProt Q72874); conditions: 10 uM

Row | inhibition [3] [%] | Structure (SMILES) | Ki [1] [nM] | IC50 [2] [nM]
1 | – | O=C1N(Cc2ccccc2)[C@H](CCc2ccccc2)[C@H](O)[C@@H](O)[C@@H](CCc2ccccc2)N1Cc1ccccc1 | 214 | 4000
2 | – | O=S1(=O)N(Cc2ccccc2)[C@H](CCc2ccccc2)[C@H](O)[C@@H](O)[C@@H](CCc2ccccc2)N1Cc1ccccc1 | 14.7 | 200
3 | 15 | O=C1N(Cc2ccccc2)[C@@H](COc2ccccc2)[C@@H](O)[C@H](O)[C@H](COc2ccccc2)N1Cc1ccccc1 | – | –
4 | – | O=C1N(Cc2ccc(CO)cc2)[C@H](COc2ccccc2)[C@H](O)[C@@H](O)[C@@H](COc2ccccc2)N1Cc1ccc(CO)cc1 | 0.23 | 10
5 | – | COC(=O)c1ccc(CN2C(=O)N(Cc3ccc(C(=O)OC)cc3)[C@H](COc3ccccc3)[C@H](O)[C@@H](O)[C@H]2COc2ccccc2)cc1 | – | 8000
6 | 0 | O=C1N(Cc2ccccc2)[C@H](COc2ccccc2)[C@@H](O)[C@H](O)[C@@H](COc2ccccc2)N1Cc1ccccc1 | – | –
7 | – | O=C1N(Cc2ccccc2)[C@H](CCCc2ccccc2)[C@H](O)[C@@H](O)[C@@H](CCCc2ccccc2)N1Cc1ccccc1 | 570 | 10000
8 | – | O=C1N(Cc2ccc(CO)cc2)[C@H](Cc2ccccc2)[C@H](O)[C@@H](O)[C@@H](Cc2ccccc2)N1Cc1ccc(CO)cc1 [DMP-323] | – | 15
9 | – | O=S1(=O)N(Cc2ccccc2)[C@H](COc2ccccc2)[C@H](O)[C@@H](O)[C@@H](COc2ccccc2)N1Cc1ccccc1 | – | 200
10 | – | O=C1N(Cc2ccccc2)[C@H](COc2ccccc2)[C@H](O)[C@@H](O)[C@@H](COc2ccccc2)N1Cc1ccccc1 | – | 80
11 | 10 | O=C1N(Cc2ccccc2)[C@@H](COc2ccccc2)[C@H](O)[C@@H](O)[C@H](COc2ccccc2)N1Cc1ccccc1 | – | –

— ChEMBL document CHEMBL1129971, “Cyclic HIV-1 protease inhibitors derived from mannitol: synthesis, inhibitory potencies, and computational predictions of binding affinities” (J Med Chem, 1997)
